NPY Y1 blocker – antagonists of human neuropeptide Y receptor Y1. inhibition, % at 3.6 µM. 200,000 tested, 1% active. HEK293-CNG Y1 cells, membrane potential fluorescence; NPY at EC95, then isoproterenol;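 active = inhibition above the campaign mean inhibition of all tested compounds plus 3 SD, cut at about 20% in these data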;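 also: 0% = DMSO wells given NPY plus isoproterenol and 100% = isoproterenol alone without NPY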
Target sequence (P25929 whole entry, looked up): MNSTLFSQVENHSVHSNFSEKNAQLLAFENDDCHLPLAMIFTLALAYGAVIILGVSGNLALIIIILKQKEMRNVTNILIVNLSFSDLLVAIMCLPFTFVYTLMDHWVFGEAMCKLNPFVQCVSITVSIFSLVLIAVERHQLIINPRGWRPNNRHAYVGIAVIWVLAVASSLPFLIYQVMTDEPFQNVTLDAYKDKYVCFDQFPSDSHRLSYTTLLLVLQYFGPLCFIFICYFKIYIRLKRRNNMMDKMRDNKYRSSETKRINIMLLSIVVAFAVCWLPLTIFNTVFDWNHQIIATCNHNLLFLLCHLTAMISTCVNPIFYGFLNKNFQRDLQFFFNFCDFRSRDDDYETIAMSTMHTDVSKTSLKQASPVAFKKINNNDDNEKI
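Material: Y1- and CNG-channel-expressing HEK293 cells / Probe or stimulus: NPY 25 nM then isoproterenol 1 µM plus Ro 20-1724 25 µM / Doses: 3.6 µM single dose, DMSO 0.4% / Schedule: compound incubation 1 h at room temperature, readout 45 min post-stimulation / Signal: membrane potential fluorescence / Benchmarks: isoproterenol-only wells as full block versus NPY-plus-isoproterenol wells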
PGE2 EP2 inh – EP2 receptor (human) inhibition; inhibition, % at 25 µM; 260,000 tested, 0.52% active; C6 glioma cells expressing human EP2, cAMP TR-FRET; cells stimulated with saturating PGE2; AID 1422;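 active = percent inhibition above 40 after rounding to a whole number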;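 also: rat C6 glioma host cells with rolipram phosphodiesterase inhibitor present; the protocol text gives 20 µM as final concentration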
NPY-Y2 antag – NPY-Y2 (human) receptor antagonism; NPY-Y2 expressing cells, antagonist mode; inhibition, % at 2.7 µM; 140,000 tested, 0.99% active; P49146;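 also: 0% = vehicle with agonist challenge and 100% = reference antagonist with challenge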
NPY2 pot ag – potentiators or agonists of human neuropeptide Y receptor Y2; activation, % at 3.6 µM; 220,000 tested, 0.45% active; cells expressing NPY-Y2, potentiator/agonist read-out; in the data active = activation above about 27%;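 also: cells stimulated with NPY near EC25 plus isoproterenol at EC100; 0% = vehicle plus submaximal agonist and 100% = vehicle plus saturating agonist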
EP2 modulator – EP2 receptor (human) modulation. AID 940. EP2-expressing cells, cAMP HTRF FRET, PGE2 co-stimulation. 260,000 tested, 0.83% active. P43116. induction, % at 25 µM;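 active = compounds whose cAMP rise, as percent of the full-agonist control response, exceeds 60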;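 also: rat C6 glioma line stably carrying human EP2 under a CMV promoter; the protocol text gives 20 µM as final concentration; 100% = response of wells given 1 µM PGE2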
NPY1 pot ag – potentiates or activates human NPY-Y1 receptor; AID 1304; activation, % at 3.6 µM; 220,000 tested, 0.37% active; P25929; NPY-Y1 expressing cells, potentiator/agonist activation; in the data active = activation above about 33%, passing the limit was not always enough;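 also: cells stimulated with NPY at EC10 then isoproterenol at EC100; 0% = low agonist plus stimulus and 100% = saturating agonist plus stimulus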
NPY-Y1 ant conf – human NPY-Y1 antagonism, confirmation. AID 1254. shares compounds with NPY Y1 blocker. HEK293-CNG NPY-Y1, membrane potential fluorescence, cAMP; NPY challenge against isoproterenol-raised cAMP. 1,200 tested, 21% active. inhibition, % at 3.6 µM; in the data active = inhibition above about 20%;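 also: 0% = vehicle with agonist plus stimulus and 100% = stimulus alone without agonist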
NPY-Y2 antag ct – antagonizes human NPY-Y2, counter-screen to NPY-Y1 antagonists. shares compounds with NPY Y1 blocker. HEK293 NPY-Y2 CNG membrane potential fluorescence, antagonism; cells given NPY, then isoproterenol. inhibition, % at 3.6 µM. 1,200 tested, 28% active;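 also: 0% = DMSO with agonist challenge and 100% = reference antagonist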
Starred values were filed as active, the others as inactive; . = no result given. Rows were chosen to be rich in hits. Some 2.8% of all compounds tested hit in one or more screens of this group. Rule as the data show it, unless noted: active = inhibition above about 17%; inactive = the rest.

SMILES	NPY Y1 blocker	PGE2 EP2 inh	NPY-Y2 antag	NPY2 pot ag	EP2 modulator	NPY1 pot ag	NPY-Y1 ant conf	NPY-Y2 antag ct
COCCCNC(=O)[C@H](CSCc1ccccc1)N1Cc2ccccc2C1=O	.	3	.	-15	16	-5	.	.
O=C(NCc1ccco1)c1nc(-c2ccc(F)cc2)no1	24*	8	.	-21	-22	-30	11	9
CCCOC(=O)CCCN1C(=O)/C(=C/c2cccs2)SC1=S	.	14	.	.	-13	.	.	.
COc1ccc(CCNS(=O)(=O)c2ccc(OC)cc2)cc1	23*	3	8	-29	24	-8	10	7
CCOc1cc(/C=C2\CCC/C(=C\c3cc(Cl)c(O)c(OCC)c3)C2=O)cc(Cl)c1O	44*	19	16	-44	-1	-55	45*	44*
O=C(Nc1ccc2c(c1)OCO2)C1CCN(C(=O)c2ccc(Br)cc2)CC1	33*	6	.	-20	-34	-8	11	9
COC(=O)c1ccc(S(=O)(=O)N2CCCCCC2)cc1	7	9	3	8	14	22	.	.
CCc1nnc(NC(=O)C2CCN(S(=O)(=O)c3ccc(C)c(Cl)c3)CC2)s1	.	10	.	.	-6	.	.	.
CCCCOC(=O)c1ccc(NC(=O)c2c(Cl)ccc(Cl)c2OC)cc1	24*	11	8	-21	8	-33	17	14
CCOc1ccc2[nH]c(=O)c(CN(Cc3ccco3)C(=O)c3sc4ccccc4c3Cl)cc2c1	.	8	.	.	-5	.	.	.
O=C(Nc1cccc(Cl)c1)C1C2CCC3C(CCC21)C3(Cl)Cl (configuration not stated)	33*	9	14	8	-20	-13	5	2
COc1ccc(C(=O)NC(=S)Nc2ccc(CN3CCCCC3)cc2)cc1Cl	28*	6	.	-40	-71	-39	14	23*
Cc1cc(=O)oc2c3c4c(cc12)OCCN4CCC3	3	11	-3	16	-13	-6	.	.
Cc1cc(C#N)c(C)c(SCc2[nH]nc3c2C(c2ccccc2)C(C#N)=C(N)O3)n1 (configuration not stated)	21*	10	8	-16	-29	-27	59*	39*
CCCC(c1nnnn1Cc1ccco1)N1CCN(C2CCCC2)CC1 (configuration not stated)	22*	8	14	-11	37	-15	9	7
CC1CC2=C(C(=O)O1)C(c1ccccc1)Nc1ccccc1N2 (configuration not stated)	-1	3	0	6	-14	10	.	.
N#Cc1nc(-c2ccc(F)cc2)oc1NCc1cccc2c1OCO2	22*	15	15	-9	-19	-25	16	15
Cc1nc2c(c(=O)[nH]1)CCN(C(=O)c1c(C)nn(Cc3ccccc3)c1C)C2	.	8	.	.	0	.	.	.
Cc1cc(C)nc(NC(=O)CCCOc2ccccc2)n1	.	9	.	.	-13	.	.	.
COc1cccc(OCc2nc(-c3ccc(Br)o3)no2)c1	15	7	.	-34	12	-35	.	.
Cc1nc2c(c(=O)[nH]1)CCN(Cc1coc3ccccc3c1=O)C2	.	3	.	.	-14	.	.	.
O=C(NC1CCCC1)C(c1ccccc1F)N(C(=O)c1ccco1)c1ccc2c(c1)OCO2 (configuration not stated)	.	11	.	.	18	.	.	.
COc1cccc(CC2(CO)CCCN(Cc3c(C)cc(C)cc3-n3cccn3)C2)c1 (configuration not stated)	38*	11	.	-39	12	-37	24*	20*
COC(=O)CN1C(=O)C(C)(C)Oc2ccc(C(=O)Nc3ccccc3OC)cc21	.	8	.	.	-61	.	.	.
CC1OC(OC2C(OC3C(O[C@H]4CC[C@]5(C)C6C=C[C@]78OC[C@@]9(CC[C@@H](C)[C@H](C)C97)[C@H](O)C[C@@]8(C)[C@]6(C)CC[C@H]5C4(C)C)OC(C)C(O)C3O)OC(CO)C(O)C2O)C(O)C(O)C1O (some centres not stated)	.	.	.	.	-14	.	.	.
SMILES	NPY Y1 blocker	PGE2 EP2 inh	NPY-Y2 antag	NPY2 pot ag	EP2 modulator	NPY1 pot ag	NPY-Y1 ant conf	NPY-Y2 antag ct
CC(C)(C)n1nnnc1C(c1cccnc1)N(Cc1ccccc1)Cc1cccs1 (configuration not stated)	21*	15	9	-9	20	7	4	5
O=C(O)C1CC=CCC1C(=O)Nc1cccc(Cl)c1 (configuration not stated)	1	10	6	-4	21	-18	.	.
N/C(=N\OC(=O)Cc1cccs1)c1ccc([N+](=O)[O-])cc1	24*	8	2	-1	1	28	2	6
CCCCNC(=O)CN1C(=O)NC2(CCCc3ccccc32)C1=O (configuration not stated)	25*	7	-1	-9	39	-10	0	0
CC(C)CC(c1nnnn1C1CCCC1)N1CCN(c2ccccc2F)CC1 (configuration not stated)	27*	13	14	-2	-8	-10	24*	12
COc1ccccc1NC(=O)COc1ccc(Br)cc1CNCCCN1CCOCC1	22*	2	.	-4	40	-11	12	15
COc1ccc(N/N=C(\C=N\O)C(=O)c2ccc(OC)cc2)cc1	32*	5	-1	-9	21	-30	4	16
CC1CCCN(CCCOc2ccccc2-c2ccccc2)C1 (configuration not stated)	25*	8	.	-10	8	-5	14	11
Cc1cccc(C)c1OCCn1nc(C(=O)O)c2ccccc2c1=O	24*	6	10	-30	10	-35	17	23*
COc1ccccc1-n1c(SCC(=O)Nc2ccc(C(C)=O)cc2)nnc1-c1ccncc1	.	10	.	.	-9	.	.	.
O=C(CCCN1C(=O)/C(=C\c2ccccc2)SC1=S)Nc1ccc(O)cc1	2	17	.	14	-86	11	.	.
COc1ccc([N+](=O)[O-])cc1N(CC(O)CN(CC(C)C)CC(C)C)S(=O)(=O)c1ccccc1 (configuration not stated)	69*	10	17	-13	18	-22	30*	14
N=c1n(CCN2CCCC2)c2ccccc2n1CC(O)c1ccc(Cl)c(Cl)c1 (configuration not stated)	43*	10	.	-28	-83	-33	16	29*
O=C(NCc1ccc(-c2nc3ccccc3s2)cc1)c1ccc(Br)o1	6	3	3	-7	-14	-9	.	.
Cc1cc(NC(=O)/C=C/c2ccccc2)c(C(C)C)cc1O	28*	9	.	-18	-41	-17	25*	24*
COc1ccccc1N1CCN(CC(O)COc2ccc3c(c2)OCO3)CC1 (configuration not stated)	0	10	.	-8	-17	-8	.	.
COc1cccc(CNC(=O)Cn2c(=O)n(C(C)C)c3ncccc32)c1	.	7	.	.	-25	.	.	.

Bioassay records as filed in PubChem.
